Where “and” joins values, the source holds several entries; their conditions need not be identical. Equal values may be shown once.
These molecules were tested on NCI-H23 (assay: Antitumor activity against human NCI-H23 cells). Settings: not given.
Format: functional
Summary of the method: (§1)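 Run by the NCI in its in vitro disease-oriented screen of about 60 human tumour cell lines. For each line it reports pGI50 (50% net growth inhibition), pTGI (total growth inhibition) and pLC50 (50% net cell death), each as –log molar concentration. Where an effect was not reached within the tested range, the highest tested concentration was used.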
Work on `Cc1cccc2c1[nH]c(=O)c1c3ccccc3cn21` yielded a GI50 of 17.4 µM and an LC50 (50% net cell kill) of 87.1 µM.

Same assay, conditions: read-out: pTGI (converted)
Work on `Cc1cccc2c1[nH]c(=O)c1c3ccccc3cn21` yielded a TGI of 38.9 µM.

The molecules below were run on HCC 2998 (assay: Antitumor activity against human HCC2998 cells). Settings: not given.
Format: functional
Summary of the method: as §1
In the case of `Cc1cccc2c1[nH]c(=O)c1c3ccccc3cn21`, the GI50 is reported as 4.57 µM and the LC50 is reported as 40.7 µM.

Same assay, conditions: read-out: pTGI (converted)
In the case of `Cc1cccc2c1[nH]c(=O)c1c3ccccc3cn21`, the TGI is reported as 16.2 µM.

Each molecule was assayed on HCT-15 (assay: Antitumor activity against human HCT15 cells). Settings: not given.
Format: functional
Summary of the method: as §1
`Cc1cccc2c1[nH]c(=O)c1c3ccccc3cn21` gave a GI50 of 5.25 µM.

Same assay, conditions: read-out: Log LC50 (the source's name) (converted)
`Cc1cccc2c1[nH]c(=O)c1c3ccccc3cn21` showed a CC50 greater than 100 µM.

Same assay, conditions: read-out: pTGI (converted)
`Cc1cccc2c1[nH]c(=O)c1c3ccccc3cn21` showed a TGI of 31.6 µM.

Each molecule was assayed on U-251 (assay: Antitumor activity against human U251 cells). Settings: not given.
Format: functional
Summary of the method: (§2)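 NCI 60-cell-line screen. Parameters were GI50 (50% net growth inhibition), TGI and LC50, each reported as –log molar concentration. Where an effect was not reached within the tested range, the highest tested concentration was used in the calculation.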
`Cc1cccc2c1[nH]c(=O)c1c3ccccc3cn21` was tested, and the GI50 was 6.61 µM.

Same assay, conditions: read-out: Log LC50 (the source's name) (converted)
For `Cc1cccc2c1[nH]c(=O)c1c3ccccc3cn21`, the CC50 was 45.7 µM.

Same assay, conditions: read-out: pTGI (converted)
In the case of `Cc1cccc2c1[nH]c(=O)c1c3ccccc3cn21`, the TGI is reported as 19.5 µM.

The molecules below were run on DU-145 (assay: Antitumor activity against human DU145 cells). Settings: not given.
Format: functional
Summary of the method: as §1
`Cc1cccc2c1[nH]c(=O)c1c3ccccc3cn21` was tested, and the GI50 was 5.25 µM and 17.4 µM.

Same assay, conditions: Homo sapiens, DU-145; read-out: Log LC50 (the source's name) (converted)
With `Cc1cccc2c1[nH]c(=O)c1c3ccccc3cn21` the CC50 was 41.7 µM.

These molecules were tested on 786-0 (assay: Antitumor activity against human 786-0 cells). Settings: not given.
Format: functional
Summary of the method: as §1
For `Cc1cccc2c1[nH]c(=O)c1c3ccccc3cn21`, the GI50 was 5.89 µM.

Same assay, conditions: read-out: Log LC50 (the source's name) (converted)
For `Cc1cccc2c1[nH]c(=O)c1c3ccccc3cn21`, the CC50 was greater than 100 µM.

Same assay, conditions: read-out: pTGI (converted)
For `Cc1cccc2c1[nH]c(=O)c1c3ccccc3cn21`, the TGI was 32.4 µM.

Each molecule was assayed on HCT-116 (assay: Antitumor activity against human HCT116 cells). Settings: not given.
Format: functional
Summary of the method: as §1
In the case of `Cc1cccc2c1[nH]c(=O)c1c3ccccc3cn21`, the GI50 is reported as 2.69 µM and the LC50 is reported as 33.9 µM.

Same assay, conditions: read-out: pTGI (converted)
`Cc1cccc2c1[nH]c(=O)c1c3ccccc3cn21` was tested, and the TGI was 11.7 µM.

The molecules below were run on OVCAR-5 (assay: Antitumor activity against human OVCAR5 cells). Settings: not given.
Format: functional
Summary of the method: as §1
`Cc1cccc2c1[nH]c(=O)c1c3ccccc3cn21` showed a GI50 of 17.8 µM and an LC50 (50% net cell death) greater than 100 µM.

Same assay, conditions: read-out: pTGI (converted)
With `Cc1cccc2c1[nH]c(=O)c1c3ccccc3cn21` the TGI was 66.1 µM.

What follows are molecules tested on OVCAR-4 (assay: Antitumor activity against human OVCAR4 cells). Settings: not given.
Format: functional
Summary of the method: as §1
Molecule `Cc1cccc2c1[nH]c(=O)c1c3ccccc3cn21` has a GI50 of 6.76 µM and an LC50 (50% net cell kill) greater than 100 µM.

Same assay, conditions: read-out: pTGI (converted)
`Cc1cccc2c1[nH]c(=O)c1c3ccccc3cn21` gave a TGI greater than 100 µM.

What follows are molecules tested on RPMI-8226 (assay: Antitumor activity against human RPMI8226 cells). Settings: not given.
Format: functional
Summary of the method: as §1
Molecule `Cc1cccc2c1[nH]c(=O)c1c3ccccc3cn21` has a GI50 of 2 µM.

Same assay, conditions: read-out: Log LC50 (the source's name) (converted)
`Cc1cccc2c1[nH]c(=O)c1c3ccccc3cn21` showed a CC50 of 60.3 µM.

Same assay, conditions: read-out: pTGI (converted)
`Cc1cccc2c1[nH]c(=O)c1c3ccccc3cn21` gave a TGI of 7.08 µM.

What follows are molecules tested on NCI/ADR-RES (assay: Antitumor activity against human NCI/ADR-RES cells). Settings: not given.
Format: functional
Summary of the method: as §1
`Cc1cccc2c1[nH]c(=O)c1c3ccccc3cn21` was tested, and the GI50 was 12 µM and the LC50 was greater than 100 µM.

Same assay, conditions: read-out: pTGI (converted)
`Cc1cccc2c1[nH]c(=O)c1c3ccccc3cn21` was tested, and the TGI was 34.7 µM.

The molecules below were run on NCI-H460 (assay: Antitumor activity against human NCI-H460 cells). Settings: not given.
Format: functional
Summary of the method: as §1
In the case of `Cc1cccc2c1[nH]c(=O)c1c3ccccc3cn21`, the GI50 is reported as 1.91 µM.

Same assay, conditions: read-out: Log LC50 (the source's name) (converted)
In the case of `Cc1cccc2c1[nH]c(=O)c1c3ccccc3cn21`, the CC50 is reported as 31.6 µM.

Same assay, conditions: read-out: pTGI (converted)
Work on `Cc1cccc2c1[nH]c(=O)c1c3ccccc3cn21` yielded a TGI of 10 µM.

Each molecule was assayed on Hs-578T (assay: Antitumor activity against human HS578T cells). Settings: not given.
Format: functional
Summary of the method: as §1
In the case of `Cc1cccc2c1[nH]c(=O)c1c3ccccc3cn21`, the GI50 is reported as 21.9 µM.

Same assay, conditions: read-out: Log LC50 (the source's name) (converted)
`Cc1cccc2c1[nH]c(=O)c1c3ccccc3cn21` was tested, and the CC50 was greater than 100 µM.

Same assay, conditions: read-out: pTGI (converted)
Molecule `Cc1cccc2c1[nH]c(=O)c1c3ccccc3cn21` has a TGI of 64.6 µM.

The molecules below were run on BT-549 (assay: Antitumor activity against human BT549 cells). Settings: not given.
Format: functional
Summary of the method: as §1
`Cc1cccc2c1[nH]c(=O)c1c3ccccc3cn21` gave a GI50 of 12 µM and an LC50 (50% net cell kill) greater than 100 µM.

Same assay, conditions: read-out: pTGI (converted)
In the case of `Cc1cccc2c1[nH]c(=O)c1c3ccccc3cn21`, the TGI is reported as 58.9 µM.

What follows are molecules tested on SF-268 (assay: Cell viability against human SF268 cells at 10 uM). Settings: not given.
Format: functional
Work on `Cc1cccc2c1[nH]c(=O)c1c3ccccc3cn21` yielded an Activity of 55%.

What follows are molecules tested on SF-539 (assay: Antitumor activity against human SF539 cells). Settings: not given.
Format: functional
Summary of the method: as §1
With `Cc1cccc2c1[nH]c(=O)c1c3ccccc3cn21` the GI50 was 3.89 µM and the LC50 (50% net cell kill) was 40.7 µM.

Same assay, conditions: read-out: pTGI (converted)
In the case of `Cc1cccc2c1[nH]c(=O)c1c3ccccc3cn21`, the TGI is reported as 15.8 µM.

The molecules below were run on SK-OV-3 (assay: Antitumor activity against human SKOV3 cells). Settings: not given.
Format: functional
Summary of the method: as §1
In the case of `Cc1cccc2c1[nH]c(=O)c1c3ccccc3cn21`, the GI50 is reported as 27.5 µM and the LC50 (50% net cell kill) is reported as greater than 100 µM.

Same assay, conditions: read-out: pTGI (converted)
In the case of `Cc1cccc2c1[nH]c(=O)c1c3ccccc3cn21`, the TGI is reported as greater than 100 µM.

Each molecule was assayed on MCF7 (assay: Cell viability against human MCF7 cells at 10 uM). Settings: not given.
Format: functional
Work on `Cc1cccc2c1[nH]c(=O)c1c3ccccc3cn21` yielded an Activity of 27%.

What follows are molecules tested on CCRF-CEM (assay: Growth inhibition of human CEM cells after 72 hrs by MTT assay). Settings: not given.
Format: functional
Summary of the method: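 Growth inhibition by MTT after 72 h incubation. Resistant sublines: LoVoDoxo and MCF-7 MDR were kept in 0.1 µg/mL doxorubicin; CEMVbl-100 was selected against vinblastine. GI50 given as mean ± SEM of three independent experiments. Resistance index is resistant-line GI50 over parental GI50.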
`Cc1cccc2c1[nH]c(=O)c1c3ccccc3cn21` showed a GI50 of 2.9 µM.

These molecules were tested on SR (assay: Antitumor activity against human SR cells). Settings: not given.
Format: functional
Summary of the method: as §2
`Cc1cccc2c1[nH]c(=O)c1c3ccccc3cn21` gave a GI50 of 1.55 µM and an LC50 of 12.6 µM.

Same assay, conditions: read-out: pTGI (converted)
With `Cc1cccc2c1[nH]c(=O)c1c3ccccc3cn21` the TGI was 4.17 µM.

The molecules below were run on SK-MEL-5 (assay: Antitumor activity against human SKMEL5 cells). Settings: not given.
Format: functional
Summary of the method: as §1
Molecule `Cc1cccc2c1[nH]c(=O)c1c3ccccc3cn21` has a GI50 of 11.7 µM and an LC50 of 49 µM.

Same assay, conditions: read-out: pTGI (converted)
Molecule `Cc1cccc2c1[nH]c(=O)c1c3ccccc3cn21` has a TGI of 24 µM.

These molecules were tested on OVCAR-3 (assay: Antitumor activity against human OVCAR-3 cells). Settings: not given.
Format: functional
Summary of the method: as §1
With `Cc1cccc2c1[nH]c(=O)c1c3ccccc3cn21` the GI50 was 4.79 µM and the LC50 (50% net cell death) was greater than 100 µM.

Same assay, conditions: read-out: pTGI (converted)
Molecule `Cc1cccc2c1[nH]c(=O)c1c3ccccc3cn21` has a TGI of 28.2 µM.

What follows are molecules tested on ACHN (assay: Antitumor activity against human ACHN cells). Settings: not given.
Format: functional
Summary of the method: as §1
Molecule `Cc1cccc2c1[nH]c(=O)c1c3ccccc3cn21` has a GI50 of 4.07 µM and an LC50 (50% net cell kill) greater than 100 µM.

Same assay, conditions: read-out: pTGI (converted)
`Cc1cccc2c1[nH]c(=O)c1c3ccccc3cn21` was tested, and the TGI was 22.4 µM.

Each molecule was assayed on T47D (assay: Antitumor activity against human T47D cells). Settings: not given.
Format: functional
Summary of the method: as §2
Work on `Cc1cccc2c1[nH]c(=O)c1c3ccccc3cn21` yielded a GI50 of 11.5 µM and an LC50 greater than 100 µM.

Same assay, conditions: read-out: pTGI (converted)
`Cc1cccc2c1[nH]c(=O)c1c3ccccc3cn21` gave a TGI of 49 µM.

The molecules below were run on CCRF-CEM (assay: Resistance index, Ratio of GI50 for human vinblastine-resistant CEM cells to GI50 for human CEM cells). Settings: not given.
Format: functional
In the case of `Cc1cccc2c1[nH]c(=O)c1c3ccccc3cn21`, the RatioGI50 is reported as 1.04.

— ChEMBL document CHEMBL1144782, “Isoindolo[2,1-a]quinoxaline derivatives, novel potent antitumor agents with dual inhibition of tubulin polymerization and topoisomerase I” (2008)
